Source: ChEMBL document CHEMBL3784969, “Pharmacokinetics of flutamide in patients with renal insufficiency” (Br J Clin Pharmacol, 1999)

Columns and labels:
Homo sapiens [1] = test: Final time point in terminal phase in patient (6 patients) with renal insufficiency assessed as hydroxy flutamide at 250 mg, po administered as single dose by gas chromatography; format: ADME, organism-based; conditions: in vivo
In short: (§1)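 Males grouped by 24 h CLcr normalised to body surface area (>80, 50–80, 30–49, 5–29 ml min−1 1.73 m−2), fasted 10 h pre-dose and 4 h post-dose, given a single oral 250 mg flutamide dose. Plasma sampled 0–96 h; urine collected in blocks to 96 h. Flutamide and hydroxyflutamide measured by GC with electron-capture detection. Renal CL = Ae(0,96 h)/AUC(0,96 h); t1/2 = 0.693/λz.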

Homo sapiens [2] = test: AUClast in patient (7 patients) with renal insufficiency at 250 mg, po assessed as hydroxy flutamide administered as single dose by gas chromatography; format: ADME, organism-based; design: dose 250 mg, time 0 - last, route oral; conditions: in vivo
Homo sapiens [3] = test: AUC (0 to infinity) in patient (6 patients) with renal insufficiency at 250 mg, po assessed as hydroxy flutamide administered as single dose by gas chromatography; format: ADME, organism-based; design: dose 250 mg, route oral, time infinity; conditions: in vivo
Homo sapiens [4] = test: AUC (0 to 24 hrs) in patient (6 patients) with renal insufficiency assessed as hydroxy flutamide at 250 mg, po administered as single dose 4 hrs prior to hemodialysis treatment measured at starting time of dialysis and post dialysis treatment by gas chromatography; format: ADME, organism-based; design: time < 24 hr, dose 250 mg, route oral; conditions: in vivo
Homo sapiens [5] = test: AUC (0 to 24 hrs) in patient (3 patients) with renal insufficiency assessed as hydroxy flutamide at 250 mg, po administered as single dose by gas chromatography; format: ADME, organism-based; design: dose 250 mg, time < 24 hr, route oral; conditions: in vivo
Homo sapiens [6] = test: AUClast in patient (6 patients) with renal insufficiency assessed as hydroxy flutamide at 250 mg, po administered as single dose 4 hrs prior to hemodialysis treatment measured at starting time of dialysis and post dialysis treatment by gas chromatography; format: ADME, organism-based; design: dose 250 mg, time 0 - last, route oral; conditions: in vivo
Homo sapiens [7] = test: AUC (0 to 96 hrs) in patient (4 patients) with renal insufficiency at 250 mg, po assessed as hydroxy flutamide administered as single dose by gas chromatography; format: ADME, organism-based; design: dose 250 mg, time < 96 hr, route oral; conditions: in vivo
Homo sapiens [8] = test: Terminal half life in patient (6 patients) with renal insufficiency assessed as hydroxy flutamide at 250 mg, po administered as single dose by gas chromatography; format: ADME, organism-based; conditions: in vivo; in short: as §1
Homo sapiens [9] = test: Cmax in patient (7 patients) with renal insufficiency assessed as hydroxy flutamide at 250 mg, po administered as single dose by gas chromatography; format: ADME, organism-based; design: dose 250 mg, route oral; conditions: in vivo
[10] = Drug excretion in urine of patient (6 patients) with renal insufficiency at 250 mg, po administered as single dose by gas chromatography; format: ADME, organism-based; conditions: human, in vivo; in short: as §1
[11] = Drug excretion in urine of patient (3 patients) with renal insufficiency at 250 mg, po administered as single dose by gas chromatography; format: ADME, organism-based; conditions: human, in vivo; in short: as §1
Homo sapiens [12] = test: AUClast in patient (3 patients) with renal insufficiency at 250 mg, po assessed as hydroxy flutamide administered as single dose by gas chromatography; format: ADME, organism-based; design: dose 250 mg, time 0 - last, route oral; conditions: in vivo
Homo sapiens [13] = test: Final time point in terminal phase in patient (7 patients) with renal insufficiency at 250 mg, po administered as single dose by gas chromatography; format: ADME, organism-based; conditions: in vivo; in short: as §1
[14] = Cmax in patient (6 patients) with renal insufficiency at 250 mg, po administered as single dose by gas chromatography; format: ADME, organism-based; design: dose 250 mg, route oral; conditions: human, in vivo
Homo sapiens [15] = test: Final time point in terminal phase in patient (6 patients) with renal insufficiency assessed as hydroxy flutamide at 250 mg, po administered as single dose 4 hrs prior to hemodialysis treatment measured at starting time of dialysis and post dialysis treatment by gas chromatography; format: ADME, organism-based; conditions: in vivo
In short: (§2)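 Group V haemodialysis males (CLcr <5 ml min−1 1.73 m−2). Single oral 250 mg flutamide (two 125 mg capsules) right after HD; after 14-day washout, same dose 4 h before HD lasting 2–4 h. Venous samples to 48 h, arterial/venous during HD, dialysate in hourly blocks. GC with 63Ni electron-capture detection. CL(HD) = dialysate Ae(HD)/arterial AUC(HD); renal CL = Ae(0,48)/AUC(0,48 h).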

[16] = Cmax in patient (4 patients) with renal insufficiency at 250 mg, po administered as single dose by gas chromatography; format: ADME, organism-based; design: dose 250 mg, route oral; conditions: human, in vivo
[17] = Cmax in patient (7 patients) with renal insufficiency at 250 mg, po administered as single dose by gas chromatography; format: ADME, organism-based; design: dose 250 mg, route oral; conditions: human, in vivo
Homo sapiens [18] = test: AUC (0 to infinity) in patient (6 patients) with renal insufficiency assessed as hydroxy flutamide at 250 mg, po administered as single dose 4 hrs prior to hemodialysis treatment measured at starting time of dialysis and post dialysis treatment by gas chromatography; format: ADME, organism-based; design: dose 250 mg, time infinity, route oral; conditions: in vivo
Homo sapiens [19] = test: Final time point in terminal phase in patient (7 patients) with renal insufficiency assessed as hydroxy flutamide at 250 mg, po administered as single dose by gas chromatography; format: ADME, organism-based; conditions: in vivo; in short: as §1
[20] = Cmax in patient (6 patients) with renal insufficiency at 250 mg, po administered as single dose 4 hrs prior to hemodialysis treatment measured at starting time of dialysis and post dialysis treatment by gas chromatography; format: ADME, organism-based; design: dose 250 mg, route oral; conditions: human, in vivo
[21] = Half life in patient with renal insufficiency at 250 mg, po administered first dose followed by 14 days wash out period and administered second dose 4 hrs prior to hemodialysis day measured during hemodialysis treatment by gas chromatography; format: ADME, organism-based; conditions: human, in vivo; in short: as §2
[22] = Renal clearance in patient (3 patients) with renal insufficiency at 250 mg, po administered as single dose by gas chromatography; format: ADME, organism-based, Kidney; conditions: human, in vivo; in short: as §1
Homo sapiens [23] = test: Final time point in terminal phase in patient (6 patients) with renal insufficiency at 250 mg, po administered as single dose by gas chromatography; format: ADME, organism-based; conditions: in vivo; in short: as §1
[24] = Drug recovery in dialysate of patient (6 patients) with renal insufficiency at 250 mg, po administered as single dose 4 hrs prior to hemodialysis treatment measured during dialysis treatment by gas chromatography; format: ADME, organism-based; conditions: human, in vivo; in short: as §2
[25] = AUC (0 to 24 hrs) in patient (6 patients) with renal insufficiency at 250 mg, po administered as single dose by gas chromatography; format: ADME, organism-based; design: dose 250 mg, time < 24 hr, route oral; conditions: human, in vivo
Homo sapiens [26] = test: AUC (0 to infinity) in patient (4 patients) with renal insufficiency at 250 mg, po assessed as hydroxy flutamide administered as single dose by gas chromatography; format: ADME, organism-based; design: dose 250 mg, time infinity, route oral; conditions: in vivo
Homo sapiens [27] = test: Final time point in terminal phase in patient (6 patients) with renal insufficiency at 250 mg, po administered as single dose 4 hrs prior to hemodialysis treatment measured at starting time of dialysis and post dialysis treatment by gas chromatography; format: ADME, organism-based; conditions: in vivo; in short: as §2
Homo sapiens [28] = test: Terminal half life in patient (3 patients) with renal insufficiency assessed as hydroxy flutamide at 250 mg, po administered as single dose by gas chromatography; format: ADME, organism-based; conditions: in vivo; in short: as §1
Homo sapiens [29] = test: AUC (0 to 24 hrs) in patient (7 patients) with renal insufficiency assessed as hydroxy flutamide at 250 mg, po administered as single dose by gas chromatography; format: ADME, organism-based; design: dose 250 mg, time < 24 hr, route oral; conditions: in vivo
[30] = AUC (0 to 24 hrs) in patient (6 patients) with renal insufficiency at 250 mg, po administered as single dose 4 hrs prior to hemodialysis treatment measured at starting time of dialysis and post dialysis treatment by gas chromatography; format: ADME, organism-based; design: time < 24 hr, dose 250 mg, route oral; conditions: human, in vivo
Homo sapiens [31] = test: Tmax in patient (6 patients) with renal insufficiency assessed as hydroxy flutamide at 250 mg, po administered as single dose 4 hrs prior to hemodialysis treatment measured at starting time of dialysis and post dialysis treatment by gas chromatography; format: ADME, organism-based; conditions: in vivo; in short: as §2
[32] = AUClast in patient (4 patients) with renal insufficiency at 250 mg, po administered as single dose by gas chromatography; format: ADME, organism-based; design: dose 250 mg, time 0 - last, route oral; conditions: human, in vivo

For `CC(C)C(=O)Nc1ccc([N+](=O)[O-])c(C(F)(F)F)c1` [FLUTAMIDE], the Time (Homo sapiens [1]) was 46 h, the AUClast (Homo sapiens [2]) was 4928 ng·h/mL and the AUC (Homo sapiens [3]) was 5527 ng·h/mL. The AUC (Homo sapiens [4]) was 5434 ng·h/mL, the AUC (Homo sapiens [5]) was 6166 ng·h/mL and the AUClast (Homo sapiens [6]) was 5862 ng·h/mL. The AUC (Homo sapiens [7]) was 6499 ng·h/mL, the “beta t1/2” value (Homo sapiens [8]) was 7.3 h and the Cmax (Homo sapiens [9]) was 967 ng/mL. For the same compound, the Drug excretion [10] was 24.4 µg, the Drug excretion [11] was 14 µg and the AUClast (Homo sapiens [12]) was 6843 ng·h/mL. The Time (Homo sapiens [13]) was 3.6 h, the Cmax [14] was 53.4 ng/mL and the Time (Homo sapiens [15]) was 43 h. It also gave a Cmax [16] of 44 ng/mL, a Cmax [17] of 20.9 ng/mL and an AUC (Homo sapiens [18]) of 5963 ng·h/mL. The Time (Homo sapiens [19]) was 38.6 h, the Cmax [20] was 81 ng/mL and the half-life [21] was 4.3 h. The CL renal [22] was 2 mL/min, the Time (Homo sapiens [23]) was 4.4 h and the Drug recovery [24] was 0 mg. The AUC(0-t) at 24 h [25] was 96.4 ng·h/mL, the AUC (Homo sapiens [26]) was 6499 ng·h/mL and the Time (Homo sapiens [27]) was 7 h. For the same compound, the “beta t1/2” value (Homo sapiens [28]) was 8 h, the AUC (Homo sapiens [29]) was 4663 ng·h/mL and the AUC(0-t) at 24 h [30] was 217 ng·h/mL. It also gave a Tmax (Homo sapiens [31]) of 1 h and an AUC(0-t) [32] of 79 ng·h/mL.
